This note sets out measurements from ChEMBL document CHEMBL1909575, “Novel natural product-based cinnamates and their thio and thiono analogs as potent inhibitors of cell adhesion molecules on human endothelial cells” (Eur J Med Chem, 2011).

Data set [1] relates to HUVEC. The experiment in a line: Antiinflammatory activity against TNF-alpha-induced ICAM1 protein expression in HUVEC pretreated for 2 hrs before TNFalpha challenge measured after 16 hrs by whole cell ELISA. In kind it is functional, cell-based. The following applies: Homo sapiens. The method in brief:
(§1)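 Primary umbilical cord endothelial cells were pre-incubated 2 h with or without compound, then TNF-α (10 ng/mL) for 16 h (ICAM-1, VCAM-1) or 4 h (E-selectin). Whole-cell ELISA: glutaraldehyde fixation, milk block, primary antibody overnight at 4 °C, peroxidase secondary, OPD substrate, A490. IC50 read from %inhibition vs log concentration plots of three independent experiments. Single-level values were taken at the highest concentration giving >95% viability (MTT, 24 h).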

A short description of data set [2]: Cytotoxicity against HUVEC assessed as maximum tolerated dose for >95% cell viability after 24 hrs by MTT assay. In kind it is cell-based. The following applies: human, HUVEC cells; read-out: MTD. The method in brief:
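Primary human umbilical vein endothelial cells (mild trypsinization), grown in M-199 with 15% heat-inactivated FCS, endothelial cell growth factor and heparin, 5% CO2. Cells attached overnight, then exposed to compounds or DMSO (0.25%) for 24 h; MTT (5 mg/mL in PBS) 4 h, formazan dissolved in DMSO, absorbance 570 nm. Also checked by trypan blue exclusion. Value is highest concentration giving >95% viability; ≥3 experiments in triplicate.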
(Formazan colour is commonly taken as a measure of viable cells.)

In data set [3] the test system is HUVEC. The experiment in a line: Antiinflammatory activity against TNF-alpha-induced ICAM1 protein expression in HUVEC at maximum tolerated dose pretreated for 2 hrs before TNFalpha challenge measured after 16 hrs by whole cell ELISA. Format: functional, Homo sapiens. The essentials:
as §1

Data set [4] can be described thus: Antiinflammatory activity against TNF-alpha-induced VCAM-1 protein expression in HUVEC by ELISA. Background: An ELISA detects its analyte on a solid surface through an enzyme-linked reagent.

The IC50 is the point on the concentration scale where inhibition reaches its midpoint.

Values after ≈ are worked out from the molar mass of the structure shown.

As to `CCCOC(=O)CCc1cc(OC)c(OC)c(OC)c1`, the IC50 in data set [1] amounted to 110 µg/mL (≈ 390 µM). Moreover, in data set [2], the MNTC at 24 h amounted to 120 µg/mL. Moreover, the “inhibition (INH)” value in data set [3] is 62%.
In the same order, the values of `CCSC(=O)CCc1cc(OC)c(OC)c(OC)c1` are 60 µg/mL (≈ 211 µM), 60 µg/mL and 50%.
For `CC(C)OC(=S)/C=C/c1ccccc1` [ISOPROPYL THIONOCINNAMATE], the IC50 in data set [1] turned out to be 20 µg/mL (≈ 96.9 µM). In addition, the MNTC at 24 h in data set [2] amounted to 35 µg/mL. The “inhibition (INH)” value in data set [3] worked out at 80%.
For `CCCCOC(=O)/C=C/c1ccccc1` [BUTYL CINNAMATE], the IC50 in data set [1] was 125 µg/mL (≈ 612 µM). For the same compound, the MNTC at 24 h in data set [2] worked out at 140 µg/mL. Further, the “inhibition (INH)” value in data set [3] is 55%.
Consider `COc1cc(/C=C/C(=O)Oc2ccccc2)cc(OC)c1OC`, for which, in data set [2], the MNTC at 24 h stood at 45 µg/mL. The “inhibition (INH)” value in data set [3] is on record as 40%.
`CCCCOC(=S)/C=C/c1ccccc1` [BUTYL THIONOCINNAMATE]: in data set [1], the IC50 is 55 µg/mL (≈ 250 µM). In addition, the MNTC at 24 h in data set [2] came out at 85 µg/mL. The “inhibition (INH)” value in data set [3] is 70%.
As for `COc1cccc(/C=C/C(=O)OC(C)C)c1O`, the MNTC at 24 h in data set [2] was 120 µg/mL. Moreover, in data set [3], the “inhibition (INH)” value was determined as 30%.
In the case of `CCOC(=O)/C=C/c1cc(OC)c(OC)c(OC)c1`, the IC50 in data set [1] was 25 µg/mL (≈ 93.9 µM). For the same compound, in data set [2], the MNTC at 24 h came out at 50 µg/mL. Also, in data set [3], the “inhibition (INH)” value worked out at 90%.
On to `COc1ccc(OC)c(/C=C/C(=O)OC(C)C)c1`, for which the MNTC at 24 h in data set [2] amounted to 120 µg/mL. In addition, the “inhibition (INH)” value in data set [3] came to 35%.
With `CCCCCCCCSC(=O)/C=C/c1ccccc1` [OCTYL THIOCINNAMATE], the MNTC at 24 h in data set [2] was 60 µg/mL. For the same compound, the “inhibition (INH)” value in data set [3] came out at 45%.
As for `O=C(/C=C/c1ccccc1)OCc1ccccc1` [BENZYL CINNAMATE], the 50% inhibitory concentration (IC50) in data set [1] came out at 70 µg/mL (≈ 294 µM). In addition, the MNTC at 24 h in data set [2] was determined as 70 µg/mL. The “inhibition (INH)” value in data set [3] is recorded as 50%.
In the case of `CCOC(=S)/C=C/c1cc(OC)ccc1OC`, the IC50 in data set [1] stood at 15 µg/mL (≈ 59.4 µM). Moreover, the MNTC at 24 h in data set [2] was 25 µg/mL. Besides, the “inhibition (INH)” value in data set [3] is 80%.
In the same order, the values of `CCCOC(=O)/C=C/c1cc(OC)ccc1OC` are 110 µg/mL (≈ 439 µM), 120 µg/mL and 55%.
As for `O=C(/C=C/c1ccccc1)Sc1ccccc1` [PHENYL THIOCINNAMATE], in data set [1], the half-maximal inhibitory concentration (IC50) was 55 µg/mL (≈ 229 µM). Further, the MNTC at 24 h in data set [2] was found to be 70 µg/mL. Besides, the “inhibition (INH)” value in data set [3] is 65%.
For `CCCSC(=O)/C=C/c1cc(OC)ccc1OC`, in that order: 45 µg/mL (≈ 169 µM), 50 µg/mL and 55%.
For the compound `COc1cc(/C=C/C(=O)Sc2ccccc2)cc(OC)c1OC`, the half-maximal inhibitory concentration (IC50) in data set [1] amounted to 30 µg/mL (≈ 90.8 µM). Besides, the MNTC at 24 h in data set [2] worked out at 50 µg/mL. Besides, in data set [3], the “inhibition (INH)” value amounted to 85%.
Consider `CCOC(=O)/C=C/c1ccccc1` [ETHYL CINNAMATE], for which the 50% inhibitory concentration (IC50) in data set [1] came to 95 µg/mL (≈ 539 µM). For the same compound, the MNTC at 24 h in data set [2] worked out at 130 µg/mL. Moreover, in data set [3], the “inhibition (INH)” value came out at 85%.
In the same order, the values of `CCSC(=O)/C=C/c1cc(OC)ccc1OC` are 35 µg/mL (≈ 139 µM), 50 µg/mL and 70%.
As for `CCCCCCCCSC(=O)/C=C/c1cc(OC)ccc1OC`, the MNTC at 24 h in data set [2] was determined as 50 µg/mL. The “inhibition (INH)” value in data set [3] is 30%.
On to `CCCSC(=O)/C=C/c1cc(OC)c(OC)c(OC)c1`, for which the IC50 in data set [1] amounted to 70 µg/mL (≈ 236 µM). Also, the MNTC at 24 h in data set [2] stood at 70 µg/mL. Besides, the “inhibition (INH)” value in data set [3] was 50%.
For the compound `COc1cc(/C=C/C(=O)SCc2ccccc2)cc(OC)c1OC`, in data set [1], the concentration for half-maximal inhibition (IC50) turned out to be 20 µg/mL (≈ 58.1 µM). Further, the MNTC at 24 h in data set [2] is 40 µg/mL. The “inhibition (INH)” value in data set [3] is listed as 75%.
Take `COc1cc(CCC(=O)SCc2ccccc2)cc(OC)c1OC`: the MNTC at 24 h in data set [2] came out at 60 µg/mL. The “inhibition (INH)” value in data set [3] turned out to be 45%.
As for `COc1cc(/C=C/C(=O)OC(C)C)cc(OC)c1OC`, the IC50 in data set [1] worked out at 45 µg/mL (≈ 161 µM). The MNTC at 24 h in data set [2] was determined as 65 µg/mL. Also, the “inhibition (INH)” value in data set [3] is reported as 80%.
For the compound `CCSC(=O)/C=C/c1cc(OC)c(OC)c(OC)c1`, the IC50 in data set [1] was 25 µg/mL (≈ 88.5 µM). Also, the MNTC at 24 h in data set [2] amounted to 30 µg/mL. Also, the “inhibition (INH)” value in data set [3] turned out to be 65%.
Turning to `COc1cc(CCC(=O)OC(C)C)cc(OC)c1OC`, the MNTC at 24 h in data set [2] amounted to 65 µg/mL. Besides, the “inhibition (INH)” value in data set [3] is given as 40%.
For the compound `CCSC(=O)/C=C/c1ccccc1` [ETHYL THIOCINNAMATE], the half-inhibitory concentration (IC50) in data set [1] is 47 µg/mL (≈ 244 µM). Further, the MNTC at 24 h in data set [2] was 50 µg/mL. Further, the “inhibition (INH)” value in data set [3] is 55%.
Turning to `CCCOC(=S)/C=C/c1cc(OC)c(OC)c(OC)c1`, the IC50 in data set [1] was determined as 17 µg/mL (≈ 57.4 µM). Further, in data set [2], the MNTC at 24 h is 30 µg/mL. Moreover, the “inhibition (INH)” value in data set [3] is reported as 80%.
As to `O=C(/C=C/c1ccccc1)SCc1ccccc1` [BENZYL THIOCINNAMATE], the MNTC at 24 h in data set [2] stood at 60 µg/mL. For the same compound, the “inhibition (INH)” value in data set [3] came to 40%.
For `CCCOC(=S)/C=C/c1ccccc1` [PROPYL THIONOCINNAMATE], the IC50 in data set [1] came to 50 µg/mL (≈ 242 µM). For the same compound, the MNTC at 24 h in data set [2] was found to be 80 µg/mL. In addition, in data set [3], the “inhibition (INH)” value was found to be 75%.
In the same order, the values of `CCCOC(=S)/C=C/c1cc(OC)ccc1OC` are 25 µg/mL (≈ 93.9 µM), 40 µg/mL and 70%.
`COc1ccc(OC)c(/C=C/C(=O)Oc2ccccc2)c1`: the MNTC at 24 h in data set [2] was found to be 60 µg/mL. Besides, the “inhibition (INH)” value in data set [3] stood at 30%.
Take `CCCCCCCCSC(=O)CCc1cc(OC)c(OC)c(OC)c1`: the MNTC at 24 h in data set [2] was 80 µg/mL. In addition, in data set [3], the “inhibition (INH)” value was found to be 40%.
Consider `CCCCCCCCSC(=O)/C=C/c1cc(OC)c(OC)c(OC)c1`, for which, in data set [2], the MNTC at 24 h is 70 µg/mL. Moreover, the “inhibition (INH)” value in data set [3] stood at 46%.
For the compound `COc1ccc(CCC(=O)OC(C)C)cc1OC`, the MNTC at 24 h in data set [2] is 110 µg/mL. Besides, the “inhibition (INH)” value in data set [3] was determined as 30%.
Take `CCCOC(=O)/C=C/c1ccccc1` [PROPYL CINNAMATE]: the IC50 in data set [1] was 100 µg/mL (≈ 526 µM). In data set [2], the MNTC at 24 h came out at 140 µg/mL. Also, the “inhibition (INH)” value in data set [3] stood at 70%.
Consider `CCCOC(=O)CCc1ccc(OC)c(OC)c1`, for which the IC50 in data set [1] came to 90 µg/mL (≈ 357 µM). For the same compound, the MNTC at 24 h in data set [2] was 100 µg/mL. For the same compound, the “inhibition (INH)” value in data set [3] was 55%.
Regarding `Nc1ccc(O)c(C(=O)O)c1` [MESALAMINE], the midpoint of inhibition in data set [4], the IC50, lay at 16 mM.
On to `CCCOC(=O)/C=C/c1cc(OC)c(OC)c(OC)c1`, for which the IC50 in data set [1] was determined as 100 µg/mL (≈ 357 µM). In addition, the MNTC at 24 h in data set [2] worked out at 120 µg/mL. Also, the “inhibition (INH)” value in data set [3] was 62%.
The compound `CC(=O)Oc1ccccc1C(=O)O` [ASPIRIN] displayed an IC50 in data set [4] of 6 mM.
Regarding `CCCCCCCCOC(=O)/C=C/c1ccccc1` [OCTYL CINNAMATE], the MNTC at 24 h in data set [2] came out at 70 µg/mL. Besides, in data set [3], the “inhibition (INH)” value turned out to be 35%.
As for `CCOC(=S)/C=C/c1ccccc1` [ETHYL THIONOCINNAMATE], in data set [1], the concentration for half-maximal inhibition (IC50) worked out at 22 µg/mL (≈ 114 µM). The MNTC at 24 h in data set [2] was 50 µg/mL. Besides, the “inhibition (INH)” value in data set [3] was 90%.
In the same order, the values of `CCOC(=O)CCc1cc(OC)c(OC)c(OC)c1` are 110 µg/mL (≈ 410 µM), 110 µg/mL and 50%.
As for `COc1ccc(OC)c(/C=C/C(=O)SCc2ccccc2)c1`, the 50% inhibitory concentration (IC50) in data set [1] is 60 µg/mL (≈ 191 µM). Also, the MNTC at 24 h in data set [2] was determined as 60 µg/mL. Further, in data set [3], the “inhibition (INH)” value was 50%.
